The list is not random: actives were taken first. Their share in the collection is about 2.4%.
PRMT1 FP inh = PRMT1 (human) inhibition, primary screen | 1.3% of 370,000 active | AID 652257 | inhibition, % at 2.79 µM | Q99873 | recombinant PRMT1, activity-based probe fluorescence polarization;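 active = inhibition above about 21% made by adding two undisclosed values, limit read from the data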
JMJD2C inh = blocks human GASC-1 demethylase activity; Q9H3R0; GST-JMJD2C(1-420) H3K9me3 demethylation, DELFIA europium; inhibition, % at 2.35 µM; 0.069% of 330,000 active; AID 2099;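 active = more than half of a compound's replicate wells show inhibition beyond 50%, single wells judged on their own value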;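 also: signal counts dimethyl H3K9 product captured on neutravidin plate; 0% = median of DMSO wells and 100% = 0.3 times that DMSO median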
mABHD4 FP = ABHD4 (mouse) inhibition, primary FP screen. Q8VD66. 0.54% of 370,000 active. inhibition, % at 8.92 µM. purified mABHD4, FP-Rh probe fluorescence polarization;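 active = inhibition exceeding the mean over every tested compound plus 3 SD, cut at about 30% in these data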;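 also: 0% = plate median of compound wells and 100% = S159A mutant with DMSO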
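System: mouse ABHD4 enzyme, wild type / Medium: HEPES pH 7.0, NaCl, Pluronic buffer / Reagent: FP-Rh activity-based fluorescent probe / Control set: S159A mutant high control, sample median low control / Detection: fluorescence polarization with parallel and perpendicular emission, 525/598 nm / Schedule: 45 min + 60 min at 25 °C / Compound dosing: 8.92 µM, single dose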
SIAE inh = inhibitors of human sialic acid acetylesterase SIAE. 0.69% of 370,000 active. Q9HAT2. inhibition, % at 9.66 µM. SIAE FP-Rh probe binding, fluorescence polarization;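 active = inhibition above a cutoff: mean of compounds within the control limits plus 3 SD of those, cut at about 17% in these data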;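 also: 0% = plate median of compound wells and 100% = probe without SIAE protein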
HTRA1 inhibitor = HTRA1 (human) protease inhibition | Q92743 | recombinant HTRA1, FP-rhodamine activity-based probe, fluorescence polarization | inhibition, % at 5.96 µM | 0.5% of 340,000 active | AID 504803; in the data active = inhibition above about 36%;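 also: 0% = enzyme with DMSO and 100% = wells lacking enzyme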
Target sequence (Q92743 whole entry, looked up): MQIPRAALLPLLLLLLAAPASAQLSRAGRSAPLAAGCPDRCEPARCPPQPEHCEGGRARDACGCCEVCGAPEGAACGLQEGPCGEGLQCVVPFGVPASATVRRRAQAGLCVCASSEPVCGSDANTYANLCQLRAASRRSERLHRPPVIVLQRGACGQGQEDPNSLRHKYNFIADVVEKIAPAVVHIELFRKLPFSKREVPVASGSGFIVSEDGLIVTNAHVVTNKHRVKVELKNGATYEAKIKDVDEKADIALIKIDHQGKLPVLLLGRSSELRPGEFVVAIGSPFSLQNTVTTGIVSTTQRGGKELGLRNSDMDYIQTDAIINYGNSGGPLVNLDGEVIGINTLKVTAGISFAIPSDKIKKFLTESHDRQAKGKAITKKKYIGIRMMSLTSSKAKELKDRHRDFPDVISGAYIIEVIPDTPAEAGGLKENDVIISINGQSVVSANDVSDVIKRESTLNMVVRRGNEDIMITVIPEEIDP
PRMT1 confirm = confirmation of human PRMT1 inhibitors; shares compounds with PRMT1 FP inh; 42% of 3,300 active; recombinant His-PRMT1, activity-based probe fluorescence polarization; AID 687036; inhibition, % at 2.79 µM;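 active = mean inhibition across replicates above the hit cutoff derived for the earlier primary screen, cut at about 22% in these data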
Starred values were filed as active, the others as inactive; x = no result given.

SMILES	PRMT1 FP inh	JMJD2C inh	mABHD4 FP	SIAE inh	HTRA1 inhibitor	PRMT1 confirm
Cc1nc(N2CCN(C(=O)C3CCCCC3)CC2)c2c3c(sc2n1)CCCC3	1.9	x	4.8	4.3	x	x
COc1ccc(N2C(=O)CC(Sc3nnnn3-c3ccc(F)cc3)C2=O)cc1 (stereo not drawn)	50.7*	2.5	1.3	1.8	-6.0	64.2*
O=C(NCc1ccccc1)C(CCc1ccccc1)n1c(=O)c(-c2ccccc2)nc2ccccc21 (stereo not drawn)	2.4	x	-18.8	-17.3	x	x
CC1CC(C)CN(C(=O)c2ccc(-c3ccc([N+](=O)[O-])cc3)o2)C1 (stereo not drawn)	35.0*	0.0	26.4	3.3	-11.5	18.0
CN1/C(=C\C(=O)c2cccnc2)Sc2ccccc21	31.4*	2.8	-1.5	-2.5	2.8	1.1
O=C(NC1CCCCC1)C(c1ccc(C(F)(F)F)cc1)n1c(=O)c(-c2ccco2)nc2ccccc21 (stereo not drawn)	29.1*	x	-12.3	-12.9	x	14.7
N#CCSc1nc(Nc2ccc3c(c2)OCO3)c2ccccc2n1	x	-6.2	x	x	-12.8	x
COc1cc(CNc2ccc3[nH]c(=O)[nH]c3c2)ccc1OCc1ccc(C)cc1	34.9*	-3.2	19.7	12.5	-0.5	8.1
COc1ccc2c(c1)-c1nc(NC(=O)c3cccs3)sc1CC2	4.5	-3.8	2.8	-13.2	-31.0	x
CCOC(=O)C1CCCN(S(=O)(=O)c2cc3c(cc2Cl)NC(=O)CO3)C1 (stereo not drawn)	34.1*	-0.4	-4.5	-0.1	3.2	7.8
Cc1ccnc(SCC(=O)c2cccc([N+](=O)[O-])c2)n1	6.5	-23.9	1.4	-5.8	4.8	x
Cc1ccc(C(CC(=O)c2ccco2)SCCO)cc1 (stereo not drawn)	27.6*	-1.5	-2.5	-2.1	-8.1	32.1*
O=S(=O)(Nc1ccccc1F)c1cccc(NC(=S)NCCN2CCOCC2)c1	73.0*	37.3	5.5	1.6	3.3	60.8*
NS(=O)(=O)c1ccc(CCNC2CC(=O)N(Cc3ccccc3)C2=O)cc1 (stereo not drawn)	62.8*	-15.6	3.6	0.0	-1.6	8.6
COc1ccc(C2/C(=C(/O)c3ccc(C)cc3)C(=O)C(=O)N2C)cc1 (stereo not drawn)	3.8	6.6	1.0	12.0	-5.4	x
CCn1c(C(=O)NCCCN2CCc3ccccc3C2)cc2sccc21	-0.2	-3.2	-2.2	0.4	0.5	x
CN(C)CCN(C)Cc1c2ccccc2c(CN(C)CCN(C)C)c2ccccc12	30.9*	-9.3	0.1	0.6	-2.8	7.5
COc1ccc(CCNC(=O)CSc2ccc(NC(C)=O)cc2)cc1OC	25.3*	-0.8	6.2	5.2	1.1	30.9*
O=C(COCc1ccccc1)NC1CCCCN(Cc2ccc(Cl)cc2)C1=O (stereo not drawn)	-0.5	x	12.2	5.5	x	x
Cc1cccc2cc3c(N)c(C(=O)Nc4ccc(N5CCOCC5)cc4)sc3nc12	-0.3	-1.9	8.4	4.6	11.0	x
COC(=O)C1CN(C2CC2)CCS(=O)(=O)N1Cc1cn(Cc2ccc(Cl)cc2)nn1 (stereo not drawn)	-0.2	x	0.7	1.3	x	x
O=C(c1ccc(-c2ccc([N+](=O)[O-])cc2)o1)N1CCCCC1	45.7*	-3.7	2.8	-0.4	0.3	11.2
CC(=O)N(C)c1ccc(NC(=S)NC(=O)/C=C/c2ccco2)cc1	6.3	0.2	5.3	0.2	0.0	x
COc1ccccc1NS(=O)(=O)c1cc(NC(=O)c2sccc2C)ccc1N1CCOCC1	3.5	11.3	-14.6	-24.4	-38.9	x
O=C(CSc1nnc(-c2cnccn2)n1-c1ccccc1)Nc1ccc2c(c1)OCCO2	-4.0	x	3.2	8.7	x	x
SMILES	PRMT1 FP inh	JMJD2C inh	mABHD4 FP	SIAE inh	HTRA1 inhibitor	PRMT1 confirm
CCN(CC)S(=O)(=O)c1ccc(C(=O)OCCN2C(=O)c3cccc4c(N5CCOCC5)ccc(c34)C2=O)cc1	0.6	2.4	3.9	0.1	3.0	x
CC(=O)Nc1ccc(S(=O)(=O)/N=C2/NC(=O)/C(=C\c3ccco3)S2)cc1	35.2*	0.5	15.0	-45.0	-4.0	13.1
COCCNC(=O)c1cc(-c2ccccc2)sc1N	31.9*	x	2.4	0.7	x	-2.2
Cn1nnnc1Sc1ncnc2scc(-c3ccccc3C(F)(F)F)c12	38.5*	6.4	-2.8	-1.9	-16.4	14.0
CCN(CC)c1ccc(C=Nn2c(-c3ccc(F)cc3)n[nH]c2=S)c(O)c1	36.5*	x	20.9	4.8	x	34.9*
CSc1ccc(C(=S)N2CCN(CCO)CC2)cc1	21.1	-9.2	-0.1	2.9	5.0	x
CCOC(=O)C1Nc2ccc(C(=O)O)cc2C2C=CCC12 (stereo not drawn)	30.2*	-3.9	25.4	-3.3	25.1	37.5*
CC(=O)Nc1ccc(S(=O)(=O)NC2(C(F)(F)F)NC(=O)N(CC(C)C)C2=O)cc1 (stereo not drawn)	-1.1	1.6	1.4	-3.3	-7.2	x
CCCCCC[N+](C)(C)CCSSCC[N+](C)(C)CCCCCC	90.6*	-17.5	6.8	-1.8	0.1	55.6*
